Measured values taken from ChEMBL document CHEMBL1122273, “5-sulfamoylorthanilic acids, a sulfonamide series with salidiuretic activity” (J Med Chem, 1983).

Tests used:
Canis familiaris [1] = experiment: Diuretic activity in the dog (2 animals/dose) at (dose 0.025 mg/Kg), when administered perorally; type: functional, Canis lupus familiaris, Urine
Summary of the method: (§1)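 Trained male beagles, fasted 24 h with tap water ad libitum. Bladder emptied by catheter, then 20 mL/kg tap water by stomach tube, with 4 mL/kg water at each hourly catheterization up to 8 h. The first 2 h of urine served as control. Oral dosing came after the second catheterization, and 1–6 h urine was pooled. Na⁺ and K⁺ were measured by flame photometry, Cl⁻ argentometrically, in mequiv/kg.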

Canis familiaris [2] = experiment: sodium excretion collected at 1-24 hr time after oral administration in dog (four animals per dose) dosed at 0.05 mg/kg.; type: functional, Canis lupus familiaris
Summary of the method: (§2)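 Trained male beagles, four per dose, fasted 24 h with tap water ad libitum. After bladder emptying, given 20 mL/kg tap water by stomach tube, then 4 mL/kg at each hourly catheterization; 2 h control collection, then oral dosing. Urine volume and Na⁺ (flame photometry) reported for 1–6, 7–24 and 1–24 h post-dose periods.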

Canis familiaris [3] = experiment: sodium excretion collected at 1-24 hr time after oral administration in dog (four animals per dose) dosed at 0.39 mg/kg.; type: functional, Canis lupus familiaris; summary of the method: as §2
Canis familiaris [4] = experiment: sodium excretion collected at 1-24 hr time after oral administration in dog (four animals per dose) dosed at 3.12 mg/kg.; type: functional, Canis lupus familiaris; summary of the method: as §2
Canis familiaris [5] = experiment: sodium excretion collected at 1-6 hr time after oral administration in dog (four animals per dose) dosed at 0.39 mg/kg.; type: functional, Canis lupus familiaris; summary of the method: as §2
Canis familiaris [6] = experiment: sodium excretion collected at 1-6 hr time after oral administration in dog (four animals per dose) dosed at 3.12 mg/kg.; type: functional, Canis lupus familiaris; summary of the method: as §2
Canis familiaris [7] = experiment: urinary excretion collected at 1-6 hr time after oral administration in dog (four animals per dose) dosed at 3.12 mg/kg.; type: functional, Canis lupus familiaris, Urine
Canis familiaris [8] = experiment: urinary excretion collected at 7-24 hr time after oral administration in dog (four animals per dose) dosed at 0.39 mg/kg.; type: functional, Canis lupus familiaris, Urine
Canis familiaris [9] = experiment: urinary excretion collected at 7-24 hr time after oral administration in dog (four animals per dose) dosed at 3.12 mg/kg.; type: functional, Canis lupus familiaris, Urine
Canis familiaris [10] = experiment: sodium excretion collected at 7-24h time after oral administration in dog (four animals per dose) dosed at 0.05 mg/kg.; type: functional, Canis lupus familiaris
Summary of the method: (§3)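 Trained male beagles, four per dose, fasted 24 h with tap water ad libitum. The bladder was emptied by catheter, then 20 mL/kg tap water was given by stomach tube. Dogs were catheterized hourly with 4 mL/kg water orally each time, and the first 2 h served as control. Compound was given orally after the second catheterization. Urine volume and flame-photometric Na⁺ were measured over 1-6, 7-24 and 1-24 h.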

Canis familiaris [11] = experiment: urinary excretion collected at 1-24 hr time after oral administration in dog (four animals per dose) dosed at 0.05 mg/kg.; type: functional, Canis lupus familiaris, Urine; summary of the method: as §3
[12] = It is the ratio, measured as saluretic activity in the dog as concentration of Cl- in urinary excretion (dose 0.4 mg/Kg, po) to that of (Na+)+(K+); type: functional, Urine; summary of the method: as §1
[13] = It is the ratio, measured as saluretic activity in the dog as concentration of Na+ in urinary excretion (dose 1.56 mg/Kg, po) to that of K; type: functional, Urine; summary of the method: as §1
[14] = It is the ratio, measured as saluretic activity in the dog as concentration of Cl- in urinary excretion (dose 1.56 mg/Kg, po) to that of (Na+)+(K+); type: functional, Urine; summary of the method: as §1
Canis familiaris [15] = experiment: Saluretic activity in the dog measured as concentration of Na+ in urinary excretion (2 animals/dose) at (dose 12.5 mg/Kg, perorally); type: functional, Canis lupus familiaris, Urine
Summary of the method: (§4)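 Male beagles trained to rest on a table and to accept stomach tube and catheter. Food withdrawn 24 h before, tap water ad libitum. Bladder emptied by catheter, then 20 mL/kg tap water by stomach tube. Catheterized hourly up to 8 h with 4 mL/kg water orally each time; first 2 h urine served as control. Oral dosing after second catheterization. Pooled 1–6 h urine; Na⁺/K⁺ by flame photometry, Cl⁻ argentometrically.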

Canis familiaris [16] = experiment: Saluretic activity in the dog measured as concentration of Na+ in urinary excretion (2 animals/dose) at a dose of 0.1 mg/Kg, perorally; type: functional, Canis lupus familiaris, Urine; summary of the method: as §4
Canis familiaris [17] = experiment: Diuretic activity in the dog (2 animals/dose) at (dose 12.5 mg/Kg), when administered perorally; type: functional, Canis lupus familiaris, Urine; summary of the method: as §1
Canis familiaris [18] = experiment: Saluretic activity in the dog measured as concentration of K+ in urinary excretion (2 animals/dose) at (dose 12.5 mg/Kg, perorally); type: functional, Canis lupus familiaris, Urine; summary of the method: as §4
Canis familiaris [19] = experiment: Urinary excretion collected at 1-24 hr time after oral administration in dog (four animals per dose) at dose 0.39 mg/kg.; type: functional, Canis lupus familiaris, Urine; summary of the method: as §2
Canis familiaris [20] = experiment: Urinary excretion collected at 1-24 hr time after oral administration in dog (four animals per dose) at dose 6.25 mg/kg.; type: functional, Canis lupus familiaris, Urine; summary of the method: as §2
Canis familiaris [21] = experiment: Urinary excretion collected at 1-6 hr time after oral administration in dog (four animals per dose) at dose 0.39 mg/kg.; type: functional, Canis lupus familiaris, Urine; summary of the method: as §2
Canis familiaris [22] = experiment: sodium excretion collected at 1-24 hr time after oral administration in dog (four animals per dose) at dose 0.39 mg/kg.; type: functional, Canis lupus familiaris; summary of the method: as §2
Canis familiaris [23] = experiment: sodium excretion collected at 1-24 hr time after oral administration in dog (four animals per dose) at dose 1.56 mg/kg.; type: functional, Canis lupus familiaris; summary of the method: as §2
Canis familiaris [24] = experiment: sodium excretion collected at 1-24 h time after oral administration in dog (four animals per dose) at dose 6.25 mg/kg.; type: functional, Canis lupus familiaris; summary of the method: as §2
Canis familiaris [25] = experiment: sodium excretion collected at 1-6 hr time after oral administration in dog (four animals per dose) at dose 6.25 mg/kg.; type: functional, Canis lupus familiaris; summary of the method: as §2
Canis familiaris [26] = experiment: sodium excretion collected at 7-24 hr time after oral administration in dog (four animals per dose) at dose 0.39 mg/kg.; type: functional, Canis lupus familiaris; summary of the method: as §2
Canis familiaris [27] = experiment: sodium excretion collected at 7-24 hr time after oral administration in dog (four animals per dose) at dose 1.56 mg/kg.; type: functional, Canis lupus familiaris; summary of the method: as §2
Canis familiaris [28] = experiment: sodium excretion collected at 7-24 hr time after oral administration in dog (four animals per dose) at dose 6.25 mg/kg.; type: functional, Canis lupus familiaris; summary of the method: as §2
Canis familiaris [29] = experiment: Urinary excretion collected at 1-6 hr time after oral administration in dog (four animals per dose) at dose 6.25 mg/kg.; type: functional, Canis lupus familiaris, Urine; summary of the method: as §2
Canis familiaris [30] = experiment: Urinary excretion collected at 7-24 hr time after oral administration in dog (four animals per dose) at dose 6.25 mg/kg.; type: functional, Canis lupus familiaris, Urine; summary of the method: as §2
[31] = It is the ratio, measured as saluretic activity in the dog as concentration of Cl- in urinary excretion (dose 0.4 mg/Kg, perorally) to that of (Na++K+); type: functional, Urine; summary of the method: as §1
[32] = It is the ratio, measured as saluretic activity in the dog as concentration of Na+ in urinary excretion (dose 1.56 mg/Kg, perorally) to that of K; type: functional, Urine; summary of the method: as §1
[33] = It is the ratio, measured as saluretic activity in the dog as concentration of Na+ in urinary excretion (dose 12.5 mg/kg, p.o.) to that of K; type: functional, Urine; conditions: route oral; summary of the method: as §1
[34] = It is the ratio, measured as saluretic activity in the dog as concentration of Cl- in urinary excretion (dose 1.56 mg/Kg, perorally) to that of (Na+)+K+); type: functional, Urine; summary of the method: as §1
Rattus norvegicus [35] = species on record: Rattus norvegicus; experiment: Effect on inulin U/P ratio in rats in comparison to furosemide activity
Rattus norvegicus [36] = species on record: Rattus norvegicus; experiment: Effect on (GFR) glomerular filtration rate in rats in comparison to furosemide activity

CN(c1ccccc1)c1cc(NCc2ccco2)c(S(=O)(=O)[O-])cc1S(N)(=O)=O.[Na+]
Diuretic activity (Canis familiaris [1]): 33.3 ml kg-1 6hr-1 | Na+ excretion (Canis familiaris [2]): 1.51 mequiv kg-1 | Na+ excretion (Canis familiaris [3]): 5.81 mequiv kg-1 | Na+ excretion (Canis familiaris [4]): 6.48 mequiv kg-1 | Na+ excretion (Canis familiaris [5]): 5.26 mequiv kg-1 | Na+ excretion (Canis familiaris [6]): 4.39 mequiv kg-1 | Urinary excretion (Canis familiaris [7]): 61.2 mL/kg | Urinary excretion (Canis familiaris [8]): 20.4 mL/kg | Urinary excretion (Canis familiaris [9]): 40.8 mL/kg | Na+ excretion (Canis familiaris [10]): 0.22 mequiv kg-1 | Urinary excretion (Canis familiaris [11]): 50.6 mL/kg | Ratio [12]: 1 | Ratio [13]: 4.9 | Ratio [14]: 1

NS(=O)(=O)c1cc(S(=O)(=O)[O-])c(NCc2ccco2)cc1Oc1ccccc1.[Na+]
Saluretic activity (Canis familiaris [15]): 6.49 m equiv 6hr-1 kg-1 | Saluretic activity (Canis familiaris [16]): 0.18 m equiv 5hr-1 kg-1 | Diuretic activity (Canis familiaris [17]): 74.3 ml kg-1 6hr-1 | Saldiuretic activity (Canis familiaris [18]): 1.17 m equiv 6hr-1 kg-1 | Urinary excretion (Canis familiaris [19]): 50.9 mL/kg | Urinary excretion (Canis familiaris [20]): 111.1 mL/kg | Urinary excretion (Canis familiaris [21]): 41.6 mL/kg | Na+ excretion (Canis familiaris [22]): 2.04 mequiv/kg | Na+ excretion (Canis familiaris [23]): 5.4 mequiv kg-1 | Na+ excretion (Canis familiaris [24]): 8.55 mequiv kg-1 | Na+ excretion (Canis familiaris [25]): 6.52 mequiv kg-1 | Na+ excretion (Canis familiaris [26]): 0.47 mequiv kg-1 | Na+ excretion (Canis familiaris [27]): 0.48 mequiv kg-1 | Na+ excretion (Canis familiaris [28]): 1.98 mequiv kg-1 | Urinary excretion (Canis familiaris [29]): 75.4 mL/kg | Urinary excretion (Canis familiaris [30]): 38.3 mL/kg | Ratio [31]: 1.1 | Ratio [32]: 4.9 | Ratio [33]: 5.5 | Ratio [34]: 0.95 | Ratio (Rattus norvegicus [35]): 7.66 | GFR (Rattus norvegicus [36]): 6.89 mL/min/kg
